In one data set the target is T1, MAO-B (Homo sapiens, UniProt P27338).
T1 sequence (P27338 whole entry): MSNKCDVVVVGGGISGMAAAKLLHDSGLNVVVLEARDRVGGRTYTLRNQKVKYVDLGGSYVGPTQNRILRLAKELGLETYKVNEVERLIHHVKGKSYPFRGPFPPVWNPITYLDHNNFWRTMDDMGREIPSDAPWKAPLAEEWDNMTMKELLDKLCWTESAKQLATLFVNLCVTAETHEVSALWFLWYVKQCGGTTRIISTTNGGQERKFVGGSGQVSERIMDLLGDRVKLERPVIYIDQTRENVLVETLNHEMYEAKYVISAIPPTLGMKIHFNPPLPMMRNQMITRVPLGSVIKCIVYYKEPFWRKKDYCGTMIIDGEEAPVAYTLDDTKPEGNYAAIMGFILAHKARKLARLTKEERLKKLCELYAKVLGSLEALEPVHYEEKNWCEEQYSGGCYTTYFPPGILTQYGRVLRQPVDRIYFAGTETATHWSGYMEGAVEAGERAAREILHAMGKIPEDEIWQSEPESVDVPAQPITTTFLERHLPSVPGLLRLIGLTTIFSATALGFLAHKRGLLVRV
Put plainly: Inhibition of recombinant human MAO-B assessed as reduction of H2O2 production from oxidative deamination of benzylamine at 10 uM preincubated for 2 hrs followed by substrate addition. Conditions: probe benzylamine. Put shortly: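 Purified recombinant human MAO-A (tyramine substrate) or MAO-B (benzylamine substrate) was preincubated with compound for 2 h. Percent inhibition was calculated against vehicle and enzyme-free controls.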

In data set [1] the target is T2, Amine oxidase [copper-containing] 3 (Homo sapiens) (UniProt Q16853).
T2 sequence (whole entry): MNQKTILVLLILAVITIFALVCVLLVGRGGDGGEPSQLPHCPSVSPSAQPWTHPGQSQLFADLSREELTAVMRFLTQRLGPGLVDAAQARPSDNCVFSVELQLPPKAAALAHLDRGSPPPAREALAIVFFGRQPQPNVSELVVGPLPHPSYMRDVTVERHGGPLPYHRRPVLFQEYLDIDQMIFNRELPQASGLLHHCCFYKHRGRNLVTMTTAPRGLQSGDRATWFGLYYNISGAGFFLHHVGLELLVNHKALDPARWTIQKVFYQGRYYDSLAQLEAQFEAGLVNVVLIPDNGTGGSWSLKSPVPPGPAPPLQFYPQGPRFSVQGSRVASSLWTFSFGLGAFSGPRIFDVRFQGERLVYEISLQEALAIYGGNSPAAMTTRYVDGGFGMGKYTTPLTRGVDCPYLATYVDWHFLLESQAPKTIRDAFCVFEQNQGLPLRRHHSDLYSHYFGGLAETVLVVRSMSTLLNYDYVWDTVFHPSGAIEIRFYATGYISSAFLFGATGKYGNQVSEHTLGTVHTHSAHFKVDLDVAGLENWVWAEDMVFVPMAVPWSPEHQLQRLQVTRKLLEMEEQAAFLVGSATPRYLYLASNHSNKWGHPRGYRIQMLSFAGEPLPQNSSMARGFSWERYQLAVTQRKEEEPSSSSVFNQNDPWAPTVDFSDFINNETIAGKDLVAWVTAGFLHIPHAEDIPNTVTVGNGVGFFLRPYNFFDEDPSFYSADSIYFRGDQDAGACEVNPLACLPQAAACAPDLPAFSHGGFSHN
The data set is described as follows: Inhibition of SSAO in human plasma assessed as reduction of H2O2 production from oxidative deamination of benzylamine at 10 uM preincubated for 2 hrs followed by substrate addition measured every 2 mins for 1 hr by amplex red reagent-based fluorescence assay relative to control. Put shortly:
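Endogenous SSAO in human plasma was the enzyme source and benzylamine the substrate. After a 2 h preincubation with compound, percent inhibition was calculated relative to a vehicle control and to a control containing 1 μM of the known SSAO inhibitor PXS-4681A.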

The target in another data set is T3, Lysyl oxidase homolog 2 (Mus musculus, UniProt P58022).
T3 sequence (P58022 whole entry): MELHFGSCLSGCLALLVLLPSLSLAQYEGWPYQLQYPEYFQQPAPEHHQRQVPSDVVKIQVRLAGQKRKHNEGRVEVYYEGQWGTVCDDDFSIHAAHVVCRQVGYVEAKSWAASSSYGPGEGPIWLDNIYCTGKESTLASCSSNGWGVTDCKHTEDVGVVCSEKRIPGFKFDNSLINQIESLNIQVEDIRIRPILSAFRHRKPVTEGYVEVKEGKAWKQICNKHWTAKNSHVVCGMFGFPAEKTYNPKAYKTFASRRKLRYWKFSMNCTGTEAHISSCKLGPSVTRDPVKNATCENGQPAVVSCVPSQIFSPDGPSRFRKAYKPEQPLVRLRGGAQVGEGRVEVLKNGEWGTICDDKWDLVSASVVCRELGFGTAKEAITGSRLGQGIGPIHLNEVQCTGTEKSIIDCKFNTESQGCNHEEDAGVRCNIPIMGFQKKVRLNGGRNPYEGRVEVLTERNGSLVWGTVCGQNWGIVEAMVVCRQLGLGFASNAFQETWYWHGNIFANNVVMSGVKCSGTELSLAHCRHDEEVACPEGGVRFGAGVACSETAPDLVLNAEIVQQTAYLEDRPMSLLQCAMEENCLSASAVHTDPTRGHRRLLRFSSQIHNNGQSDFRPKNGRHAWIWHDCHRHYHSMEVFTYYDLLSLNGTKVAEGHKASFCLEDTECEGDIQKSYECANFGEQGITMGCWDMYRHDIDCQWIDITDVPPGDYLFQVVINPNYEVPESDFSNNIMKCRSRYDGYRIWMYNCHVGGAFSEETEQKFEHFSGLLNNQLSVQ
Put plainly: (§1) Inhibition of recombinant mouse LOXL2 expressed in mouse whole blood assessed as reduction of H2O2 production from oxidative deamination of DAP preincubated for 2 hrs followed by substrate addition measured every 2 mins for 1 hr by amplex red reagent-based fluorescence assay.

Data set [2] deals with T4, Lysyl oxidase homolog 2 (Mus musculus) (UniProt P58022).
T4 sequence (whole entry): T3 sequence (P58022 whole entry)
The description is as §1.

Where only a bound is given, the exact number is not on record here.

This passage reports inhibition, IC50 and IC90 results from ChEMBL document CHEMBL4049456, “Identification of 4-(Aminomethyl)-6-(trifluoromethyl)-2-(phenoxy)pyridine Derivatives as Potent, Selective, and Orally Efficacious Inhibitors of the Copper-Dependent Amine Oxidase, Lysyl Oxidase-Like 2 (LOXL2)” (J Med Chem, 2017).

As usually defined, the inhibition is how much of the control response was suppressed. Usually IC50 stands for the concentration that gives 50% inhibition. In general, IC90 refers to the concentration at which the effect reaches the 90% level.

In the case of `Cl.NCc1cc(Oc2cccc(C(=O)N3C[C@@H](O)[C@H](F)C3)c2)nc(C(F)(F)F)c1` (racemic), at MAO-B, the inhibition at 2 h, 10 µM was below 10%. The inhibition in data set [1] was determined as 16%. For the same compound, the IC50 at Lysyl oxidase homolog 2 turned out to be 0.86 µM. The IC90 in data set [2] amounted to 5.6 µM.
